Measured values as given in PubChem BioAssay AID624109 (Broad Institute, 2012).
Results filed as inconclusive are left out. The source made the active and inactive calls.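 Rule for the calls: active = curve reaches the -35% threshold at a concentration no more than twice the top valid dose, in duplicate at both wavelengths; inconclusive = no clear call, values can overlap the other calls; inactive = the rest, including effects opposite to the expected decrease.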

Test: inhibition of P. aeruginosa growth with EDDHA – absorbance 405 nm, dry powder, set 6, dose response (AID 624109)
Conditions: active compounds read low; at 0.056 µM unless noted
Procedure, shortened: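 System: Pseudomonas aeruginosa ATCC 15692 whole bacterial cells | Input: Bacterial inoculum at final OD600 of 0.0000005 | Medium: Succinate M9 medium at pH 7.0 with iron chelator EDDHA | Also added: 2 µM EDDHA final | Incubation: 24-30 h growth at 37 °C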

Max activity, inactive:
COCCC(C#N)c1ccc(Cl)cc1 (centres undefined) -41.4%
COCCC(C#N)c1ccc(F)cc1 (centres undefined) -46.3% [at 0.5 µM]
Clc1ccc(C(c2cccc(Cl)n2)c2nn[nH]n2)cc1 (centres undefined) 10.4% [at 13.5 µM]
CCCCC(C#N)c1ccccn1 (centres undefined) 1.07% [at 120 µM]
CCCCC(C#N)c1ccc(F)cc1 (centres undefined) -50.3% [at 1.5 µM]
CCCCC(C#N)c1ccc(Cl)cn1 (centres undefined) -57.2%
N#CC(c1ccc(F)cc1)c1cccc(Cl)n1 (centres undefined) -43.2% [at 0.16 µM]
CN(C)CCCC(C#N)c1ccc(Cl)cc1 (centres undefined) -33.4%
N#Cc1cccc(C(C#N)c2ccc(F)cc2)n1 (centres undefined) 19% [at 0.0195 µM]
CCCCC(C#N)c1ccc(F)cn1 (centres undefined) -30.6% [at 0.5 µM]
COCCNC(C#N)c1ccc(Cl)cc1 (centres undefined) -29.7% [at 4.6 µM]
CCCCC(C#N)c1ccc(Cl)cc1 (centres undefined) -39.1% [at 0.16 µM]
N#CC(c1ccc(Cl)cc1)c1ccccn1 (centres undefined) -55.2%
N#CC1c2ccc(Cl)cc2CCc2cccnc21 (centres undefined) -36.3% [at 4.6 µM]
